These results are taken from PubChem BioAssay.

Each structure is given as a SMILES string. Calls of active or inactive are those of the source.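 Rule for the calls, unless noted: active = viability loss from added drug above about 55%, and viability with drug at most 40%, in both replicates (limit read from the data, passing the limit was not always enough); inconclusive = both conditions met in only one replicate; inactive = neither replicate meets both conditions.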

Assay [1] can be described thus: Her2 expression decrease, cell viability multiplex – SKBR3 breast tumor cells, AlphaScreen, ATP viability, primary screen (AID 461;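 active = Her2 level under about 52% in both replicate screens, with viability over 70% of control, limit read from the data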;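 for Her2 level: lower value means less Her2 protein in the cells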;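 for viability: percent of carrier control wells set as 100% viability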). The note with it: SKBR3 Her2 protein level, 18-24 h, measured here: SKBR3 viability, ATP luminescence, at 10 µM.
The target in assay [2] is Receptor tyrosine-protein kinase erbB-2 (Homo sapiens) (UniProt P04626). The assay is described as above. The note with it: 18-24 h, at 10 µM, stronger effect = lower value.
Receptor tyrosine-protein kinase erbB-2 (Homo sapiens), sequence (P04626 whole entry, looked up): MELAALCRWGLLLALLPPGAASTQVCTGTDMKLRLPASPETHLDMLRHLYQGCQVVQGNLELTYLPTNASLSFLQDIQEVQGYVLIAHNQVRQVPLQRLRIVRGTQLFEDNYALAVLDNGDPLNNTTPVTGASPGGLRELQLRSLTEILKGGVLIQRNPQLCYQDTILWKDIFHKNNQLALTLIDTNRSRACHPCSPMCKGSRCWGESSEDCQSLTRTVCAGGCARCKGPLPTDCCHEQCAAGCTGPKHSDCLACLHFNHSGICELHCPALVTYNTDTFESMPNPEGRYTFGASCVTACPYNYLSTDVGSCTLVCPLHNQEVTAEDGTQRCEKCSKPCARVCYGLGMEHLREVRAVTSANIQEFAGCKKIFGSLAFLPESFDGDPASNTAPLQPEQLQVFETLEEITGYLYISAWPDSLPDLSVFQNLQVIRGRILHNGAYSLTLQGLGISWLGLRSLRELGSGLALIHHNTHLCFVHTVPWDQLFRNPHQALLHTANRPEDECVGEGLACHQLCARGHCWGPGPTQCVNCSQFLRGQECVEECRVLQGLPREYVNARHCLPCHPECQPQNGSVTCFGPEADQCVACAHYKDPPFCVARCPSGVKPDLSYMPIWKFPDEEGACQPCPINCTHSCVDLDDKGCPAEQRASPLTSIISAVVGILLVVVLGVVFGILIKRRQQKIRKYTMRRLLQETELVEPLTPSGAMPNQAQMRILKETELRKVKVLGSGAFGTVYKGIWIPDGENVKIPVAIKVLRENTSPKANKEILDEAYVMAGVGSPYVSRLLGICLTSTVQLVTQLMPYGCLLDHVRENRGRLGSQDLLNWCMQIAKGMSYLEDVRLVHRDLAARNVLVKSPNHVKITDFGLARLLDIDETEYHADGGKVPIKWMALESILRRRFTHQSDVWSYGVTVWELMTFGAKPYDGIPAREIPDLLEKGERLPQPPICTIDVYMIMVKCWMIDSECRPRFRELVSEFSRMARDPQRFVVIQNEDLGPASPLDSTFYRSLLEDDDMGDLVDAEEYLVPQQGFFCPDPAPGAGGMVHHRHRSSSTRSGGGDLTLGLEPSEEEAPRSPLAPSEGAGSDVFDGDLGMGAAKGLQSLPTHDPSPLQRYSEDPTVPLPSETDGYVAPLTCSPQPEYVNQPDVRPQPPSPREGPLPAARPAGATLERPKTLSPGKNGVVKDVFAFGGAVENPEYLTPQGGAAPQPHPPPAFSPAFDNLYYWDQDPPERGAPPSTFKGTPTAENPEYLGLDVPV
The nature of assay [3]: reduced viability of SK-BR-3 breast cancer cells – cell-based, 24 h, human, pilot screen (AID 572;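 active = viability at or below 10% of carrier control in both of two separate runs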;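 note: compound exposure lasted between 18 and 24 h rather than exactly 24 h; 100% = carrier-treated control wells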). The following applies: SK-BR-3 viability, CellTiter-Glo luminescence, at 10 µM, stronger effect = lower value.
A short description of assay [4]: HUVEC growth inhibition – cell-based, human, primary screen (AID 575;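 active = viability at or below 30% in both replicate assays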;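 note: 100% = median of untreated cell wells with 0.1% DMSO on each plate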). The following applies: HUVEC proliferation, CellTiter-Glo luminescence, 72 h; at 10 µM; stronger effect = lower value. A digest of the protocol:
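Test system: HUVEC primary cells. Quantity: 1250 endothelial cells in each well. Dosing: single-point 10 µM, DMSO 0.1% final. Incubation: 72 h treatment at 37 °C. Measured by: CTG luminescence. Control set: DMSO cell controls and MePR drug controls. Plate: collagen-coated 384-well format.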

Assay [5] is described as follows: H69AR cell proliferation blockers – human, duplicate replicates, primary screen (AID 580;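 active = viability at or under a set limit in both replicates, limit being median viability minus 3 SD, cut at about 48% in these data, passing the limit was not always enough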;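 note: 100% = mean luminescence of untreated wells and 0% = no signal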). The note with it: H69AR lung tumor cells viability, ATP luminescence, 72 h; at 10 µM; stronger effect = lower value.
Assay [6] can be described thus: MRP1 drug-resistance reversers in H69AR cells – cell-based, doxorubicin co-treatment, pilot screen (AID 601). The note with it: CellTiter-Glo, 72 h, at 10 µM; for differential viability (reversal): stronger effect = higher value.
A short description of assay [7]: yeast transport mutant growth inhibition pilot in 384-well plates, post-Golgi transport modulator project (AID 636; in the data active = inhibition above about 31%). The note with it: absorbance 615 nm, about 18 h, stronger effect = higher value.
The nature of assay [8]: growth suppression of yeast trafficking mutant, preliminary HTS, modulators of trafficking downstream of Golgi apparatus project, 1536-format plate, OD 615 nm (AID 637; in the data active = inhibition above about 30%). The note with it: yeast transport mutant growth, absorbance 615 nm, 18 h; stronger effect = higher value.
The mark [9] stands for this setting: H69AR cells + 2 uM doxorubicin, measured here: viability with 2 uM doxorubicin, stronger effect = lower value.
[10] abbreviates: H69AR cells, compound alone cytotoxicity.

Turning to `COc1ccc2[nH]c(=O)c(CN(C(=O)c3cccnc3)c3ccccc3OC)cc2c1`, the viability in assay [1] was 104%; in assay [3] it was 104% (inactive); in assay [4] it was 90.8% (inactive); in assay [5], 89.1% (inactive); in assay [6] (setting [9]), 91.3%; in assay [6] (setting [10]), 89.1%. In addition, the Her2 level in assay [2] was 97% (inactive). Further, the differential viability (reversal) in assay [6] (H69AR cells + 2 uM doxorubicin) was -2.19% (inactive). For the same compound, the inhibition is -6% (inactive) in assay [7] and -0.16% (inactive) in assay [8].

For `Cc1c(NS(=O)(=O)c2ccc3c(c2)c(=O)n(C)c(=O)n3C)c(=O)n(-c2ccccc2)n1C`, the viability in assay [1] was 99.5%; in assay [3] it was 99.5% (inactive); in assay [4], 77.8% (inactive); in assay [5], 95.7% (inactive); in assay [6] (setting [9]), 89.6%; in assay [6] (setting [10]), 95.7%. Moreover, in assay [2], the Her2 level is 85.5% (inactive). The differential viability (reversal) in assay [6] (H69AR cells + 2 uM doxorubicin) was 6.11% (inactive). The inhibition in assay [7] was -4.4% (inactive); in assay [8] it was 7.7% (inactive).

Consider `Cc1c(Br)c(C(F)(F)F)nn1CC(=O)NCCN1CCOCC1`, for which the viability in assay [1] is 122%; in assay [3] it was 122% (inactive); in assay [4] it was 108% (inactive); in assay [5], 96.6% (inactive); in assay [6] (setting [9]), 86.3%; in assay [6] (setting [10]), 96.6%. The Her2 level in assay [2] was 100% (inactive). In assay [6] (H69AR cells + 2 uM doxorubicin), the differential viability (reversal) was 10.3% (inactive). Also, the figures for the inhibition in assay [7] and in assay [8] were -6.27% (inactive) and 2.1% (inactive), respectively.

For the compound `C/C(=N\O)C(C)/[N+]([O-])=C/c1nc(C)c(C)n1O` (stereo not given), the viability in assay [1] is 95.5%; in assay [3], 95.5% (inactive); in assay [4], 97% (inactive); in assay [5] it was 92.8% (inactive); in assay [6] (setting [9]) it was 102%; in assay [6] (setting [10]), 92.8%. For the same compound, the Her2 level in assay [2] was 109% (inactive). In addition, the differential viability (reversal) in assay [6] (H69AR cells + 2 uM doxorubicin) was -8.95% (inactive). Moreover, the inhibition was -0.27% (inactive) in assay [7] and 0.48% (inactive) in assay [8].

As for `Cc1ccc(-c2noc(C3CCCN(C(=O)c4ccc(F)cc4F)C3)n2)cc1` (stereo not given), the viability in assay [1] was 99%; in assay [3], 99% (inactive); in assay [4], 87.4% (inactive); in assay [5] it was 90% (inactive); in assay [6] (setting [9]) it was 88.1%; in assay [6] (setting [10]) it was 90%. For the same compound, the Her2 level in assay [2] is 94% (inactive). In assay [6] (H69AR cells + 2 uM doxorubicin), the differential viability (reversal) is 1.88% (inactive). The inhibition in assay [7] was -2.16% (inactive); in assay [8], -9% (inactive).

`Cc1ccc(C)c(N2CCN(C(=O)C3CCN(S(=O)(=O)c4c(C)noc4C)CC3)CC2)c1`: the viability in assay [1] is 104%; in assay [3], 104% (inactive); in assay [4], 74.8% (inactive); in assay [5], 83.4% (inactive); in assay [6] (setting [9]), 55.6%; in assay [6] (setting [10]) it was 83.4%. In addition, the Her2 level in assay [2] is 72% (inactive). Further, the differential viability (reversal) in assay [6] (H69AR cells + 2 uM doxorubicin) is 27.8% (inactive). Moreover, the inhibition in assay [7] is -2.89% (inactive); in assay [8] it was -3.97% (inactive).

In the case of `CCN1CCN(S(=O)(=O)Cc2ccccc2)CC1`, the viability was 116% in assay [1]; 116% (inactive) in assay [3]; 105% (inactive) in assay [4]; 91.4% (inactive) in assay [5]; 92.1% in assay [6] (setting [9]); 91.4% in assay [6] (setting [10]). Further, the Her2 level in assay [2] is 114% (inactive). The differential viability (reversal) in assay [6] (H69AR cells + 2 uM doxorubicin) was -0.695% (inactive). In addition, the inhibition in assay [7] is 1.62% (inactive); in assay [8] it was 12.9% (inactive).

As for `Cn1c(CN2CCOCC2)nc2cc(NC(=O)c3ccccc3Cl)ccc21`, the viability is 102% in assay [1]; 102% (inactive) in assay [3]; 92% (inactive) in assay [4]; 97.1% (inactive) in assay [5]; 99.5% in assay [6] (setting [9]); 97.1% in assay [6] (setting [10]). Further, the Her2 level in assay [2] is 103% (inactive). Further, in assay [6] (H69AR cells + 2 uM doxorubicin), the differential viability (reversal) is -2.36% (inactive). Further, the inhibition was -3.55% (inactive) in assay [7] and -2.42% (inactive) in assay [8].

With `O=C(NCc1ccco1)c1cc2n(n1)C(C(F)(F)F)CC(c1ccc(F)cc1)N2` (stereo not given), the viability in assay [1] was 120%; in assay [3] it was 120% (inactive); in assay [4] it was 67.1% (inactive); in assay [5], 86.8% (inactive); in assay [6] (setting [9]), 82.9%; in assay [6] (setting [10]), 86.8%. Also, the Her2 level in assay [2] is 106% (inactive). In addition, in assay [6] (H69AR cells + 2 uM doxorubicin), the differential viability (reversal) was 3.92% (inactive). The inhibition in assay [7] is -4.8% (inactive); in assay [8] it was -4.68% (inactive).

For the compound `CC1(C)Cc2c(sc3ncnc(N)c23)CO1`, the viability in assay [1] was 116%; in assay [3], 116% (inactive); in assay [4], 96.6% (inactive); in assay [5], 95.6% (inactive); in assay [6] (setting [9]), 87.3%; in assay [6] (setting [10]) it was 95.6%. For the same compound, the Her2 level in assay [2] was 92.5% (inactive). Besides, the differential viability (reversal) in assay [6] (H69AR cells + 2 uM doxorubicin) is 8.37% (inactive). Besides, the inhibition is -7.47% (inactive) in assay [7] and 1.48% (inactive) in assay [8].

With `CCOC(=O)N1CCN(c2c(NCCN(C)Cc3ccccc3)c(=O)c2=O)CC1`, the viability in assay [1] is 98%; in assay [3], 98% (inactive); in assay [4], 84.3% (inactive); in assay [5], 99% (inactive); in assay [6] (setting [9]), 92.9%; in assay [6] (setting [10]), 99%. Besides, the Her2 level in assay [2] was 95% (inactive). In assay [6] (H69AR cells + 2 uM doxorubicin), the differential viability (reversal) is 6.12% (inactive). In addition, the values for the inhibition in assay [7] and in assay [8] were 0.27% (inactive) and -2.3% (inactive), respectively.

With `CCOC(=O)CSc1ncnc2c1cnn2-c1ccc(C)cc1`, the viability in assay [1] was 103%; in assay [3], 103% (inactive); in assay [4] it was 75% (inactive); in assay [5] it was 90.6% (inactive); in assay [6] (setting [9]), 91.4%; in assay [6] (setting [10]), 90.6%. Also, in assay [2], the Her2 level is 88.5% (inactive). The differential viability (reversal) in assay [6] (H69AR cells + 2 uM doxorubicin) was -0.755% (inactive). Moreover, the values for the inhibition in assay [7] and in assay [8] were -6.4% (inactive) and 0.33% (inactive), respectively.

Regarding `Cc1ccc(S(=O)(=O)N[C@@H](C)C(=O)N2CCC(C(=O)N3CCC[C@H]3C(=O)O)CC2)cc1`, the viability was 98% in assay [1]; 98% (inactive) in assay [3]; 88.7% (inactive) in assay [4]; 102% (inactive) in assay [5]; 93.6% in assay [6] (setting [9]); 102% in assay [6] (setting [10]). The Her2 level in assay [2] is 100% (inactive). Besides, in assay [6] (H69AR cells + 2 uM doxorubicin), the differential viability (reversal) was 8.07% (inactive). The inhibition was -4.4% (inactive) in assay [7] and 1.31% (inactive) in assay [8].

For `COc1ccc(-c2nnc(-c3cccs3)o2)cc1OC`, the viability in assay [1] is 75%; in assay [3], 75% (inactive); in assay [4], 92.7% (inactive); in assay [5], 94.6% (inactive); in assay [6] (setting [9]) it was 93.5%; in assay [6] (setting [10]) it was 94.6%. Moreover, the Her2 level in assay [2] was 110% (inactive). For the same compound, in assay [6] (H69AR cells + 2 uM doxorubicin), the differential viability (reversal) is 1.17% (inactive). For the same compound, the inhibition in assay [7] is -3.78% (inactive); in assay [8], -3.93% (inactive).

For the compound `Cc1ccccc1-c1nc(CS(=O)(=O)CC(=O)NCc2ccc3c(c2)OCO3)c(C)o1`, the viability in assay [1] was 99%; in assay [3] it was 99% (inactive); in assay [4] it was 87.3% (inactive); in assay [5], 87.8% (inactive); in assay [6] (setting [9]), 85.5%; in assay [6] (setting [10]), 87.8%. The Her2 level in assay [2] is 89% (inactive). Moreover, in assay [6] (H69AR cells + 2 uM doxorubicin), the differential viability (reversal) was 2.28% (inactive). Moreover, the inhibition in assay [7] is -4.53% (inactive); in assay [8], 3.61% (inactive).

`O=C1CC(c2ccco2)=Nc2ccccc2N1`: the viability is 95% in assay [1]; 95% (inactive) in assay [3]; 94.9% (inactive) in assay [4]; 109% (inactive) in assay [5]; 92.5% in assay [6] (setting [9]); 109% in assay [6] (setting [10]). Also, the Her2 level in assay [2] is 118% (inactive). Moreover, the differential viability (reversal) in assay [6] (H69AR cells + 2 uM doxorubicin) is 16.7% (inactive). Moreover, the inhibition in assay [7] is -0.13% (inactive); in assay [8], -3.06% (inactive).
